Each structure is given as a SMILES string.

For the experiment, the system named is L1210. Nature of the experiment: Cytotoxicity was determined in vitro in murine leukemia L1210 Cells. In kind it is functional. The following applies: Mus musculus, read-out: ID50 (the source's name). In short, it runs like this: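 Growth inhibition of murine leukemia L1210 cells cultured in vitro. Cells were exposed to the adducts for 48 h and then counted. ID50 is the drug concentration that cuts cell number by 50% relative to untreated control.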
`Cc1c2cc[n+](C)cc2c(C)c2c3c([nH]c12)C=CC(=O)[C@@]31O[C@@H]2[C@H](O1)[C@@H](COP(=O)(O)O)O[C@H]2n1cnc2c(O)nc(N)nc21`: the IC50 is more than 1000 nM.
Then `Cc1c2cc[n+](C)cc2c(C)c2c3c([nH]c12)C=CC(=O)[C@@]31O[C@@H]2[C@H](O1)[C@@H](COP(=O)(O)O)O[C@H]2n1ccc(=O)[nH]c1=O`, with 1100 nM; and `Cc1c2cc[n+](C)cc2c(C)c2c3c([nH]c12)C=CC(=O)[C@@]31O[C@@H]2[C@H](O1)[C@@H](CO)O[C@H]2n1ccc(N)nc1=O`, with 3000 nM.
The same measure for `Cc1c2cc[n+](C)cc2c(C)c2c3c([nH]c12)C=CC(=O)[C@@]31O[C@@H]2[C@H](O1)[C@@H](COP(=O)(O)O)O[C@H]2n1ccc(N)nc1=O`: 12800 nM; for `Cc1c2cc[n+](C)cc2c(C)c2c3c([nH]c12)C=CC(=O)[C@@]31O[C@@H]2[C@H](O1)[C@@H](CO)O[C@H]2n1cnc2c(O)nc(N)nc21`: 800 nM.
Then `Cc1c2cc[n+](C)cc2c(C)c2c3c([nH]c12)C=CC(=O)[C@@]31O[C@@H]2[C@H](O1)[C@@H](CO)O[C@H]2n1cnc2c(N)ncnc21`, with 800 nM; and `Nc1nc2[nH]cnc2c(=S)[nH]1` [THIOGUANINE], with 70 nM; and `Cc1c2cc[n+](C)cc2c(C)c2c3c([nH]c12)C=CC(=O)[C@@]31O[C@@H]2[C@H](O1)[C@@H](CO)O[C@H]2n1ccc(=O)[nH]c1=O`, with more than 3000 nM.
As to `Nc1nc(=S)c2ncn([C@@H]3O[C@H](CO)[C@@H](O)[C@H]3O)c2[nH]1` [THIOGUANOSINE], the IC50 is 100 nM.
On to `Cc1c2cc[n+](C)cc2c(C)c2c1[nH]c1ccc(O)cc12` [ELLIPTINIUM ACETATE], for which the IC50 came out at 120 nM.
Regarding `Cc1c2cc[n+](C)cc2c(C)c2c3c([nH]c12)C=CC(=O)[C@@]31O[C@@H]2[C@H](O1)[C@@H](COP(=O)(O)O)O[C@H]2n1cnc2c(N)ncnc21`, the IC50 was more than 800 nM.
For `Cc1c2cc[n+](C)cc2c(C)c2c3c([nH]c12)C=CC(=O)[C@@]31O[C@@H]2[C@H](O1)[C@@H](CO)O[C@H]2n1ncc(=O)[nH]c1=O`, the IC50 is more than 3000 nM.
Regarding `O=c1cnn([C@@H]2O[C@H](CO)[C@@H](O)[C@H]2O)c(=O)[nH]1` [6-AZAURIDINE], the IC50 came out at 570 nM.

(Values after ChEMBL document CHEMBL1123327, “Ribose as the preferential target for the oxidized form of elliptinium acetate in ribonucleos(t)ides. Biological activities of the resulting adducts” (1986).)
